Laboratory results as given in ChEMBL document CHEMBL1153798, “Substituted tetrahydroquinolines as potent allosteric inhibitors of reverse transcriptase and its key mutants” (Bioorg Med Chem Lett, 2009).

Tests used:
[1] = tested on: Human immunodeficiency virus 1; assay: Antiviral activity against HIV1 3B infected human MT4 cells assessed as drug level required for 95% inhibition in the presence of 10% fetal bovine serum; assay type: functional
In short: (§1)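 Spread assay: MT-4 human T-lymphoid cells in RPMI 1640 with either 10% FBS or 50% NHS; CIC95 taken as the concentration blocking >95% of virus spread. Wild-type virus H9IIIB or R8 as stated per line. Geometric mean of at least two determinations, individual values within 25% of the mean.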

[2] = tested on: Human immunodeficiency virus 1; assay: Antiviral activity against HIV1 3B infected human MT4 cells assessed as drug level required for 95% inhibition in the presence of 50% normal human serum; assay type: functional; in short: as §1
[3] = Inhibition of HIV1 reverse transcriptase K103 mutant

Row | Compound | ID95 [1] | ID95 [2] | IC50 [3] | Activity [1] | Activity [2]
1 | O=C(CSC(=O)N1CCCc2cc(Cl)cc(Cl)c21)Nc1ccccc1Cl | 125 nM | 406 nM | – | – | –
2 | N#Cc1ccc(NC(=O)CSC(=O)N2CCCc3cc(Cl)cc(Cl)c32)c(Cl)c1 | – | 1250 nM | 14 nM | – | –
3 | NS(=O)(=O)c1ccc(NC(=O)COC(=O)N2CCCc3cc(Cl)cc(Cl)c32)c(Cl)c1 | – | – | 21 nM | 187 nM | 2.5 µM
4 | NS(=O)(=O)c1ccc(NC(=O)CCC(=O)N2CCCc3cc(Cl)cc(Cl)c32)c(Cl)c1 | – | – | – | 406 nM | 5 µM
5 | Cc1cccc2c1N(C(=O)SCC(=O)Nc1ccc(S(N)(=O)=O)cc1Cl)CCC2 | 47 nM | 219 nM | 4 nM | – | –
6 | NS(=O)(=O)c1ccc(NC(=O)CSC(=O)N2CCCc3cc(Cl)ccc32)c(Cl)c1 | 141 nM | 1250 nM | – | – | –
7 | NS(=O)(=O)c1ccc(NC(=O)CNC(=O)N2CCCc3cc(Cl)cc(Cl)c32)c(Cl)c1 | – | – | – | 562 nM | >10 µM
8 | Cc1cc(C)c(N(C)C(=O)SCC(=O)Nc2ccc(S(N)(=O)=O)cc2Cl)c(C)c1 | – | – | 9 nM | – | –
